Screening results as filed in PubChem.
pPAFAH inh: pPAFAH (human) enzyme inhibition; hit rate 1.5% among 330,000; Q13093; recombinant pPAFAH, FP-rhodamine probe fluorescence polarization; inhibition, % at 3.39 µM;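 active = inhibition above the mean inhibition across the screen plus 3 SD, cut at about 25% in these data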;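 note: inhibitors block binding of the rhodamine activity-based probe so polarization drops; 0% = enzyme with DMSO and 100% = wells lacking pPAFAH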
PAFAH2 inh: PAFAH2 (human) inhibition | Q99487 | recombinant PAFAH2, FP-rhodamine activity probe, fluorescence polarization | inhibition, % at 3.39 µM | hit rate 0.99% among 340,000 | AID 492956;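 active = inhibition above the mean over all tested compounds plus 3 SD, cut at about 30% in these data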;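 note: inhibitors block probe labeling of enzyme so polarization drops; 0% = enzyme with DMSO and 100% = wells lacking PAFAH2 protein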
PAFAH1B2 FP inh: inhibitors of human PAFAH1B2. P68402. recombinant PAFAH1B2, FP-rhodamine activity probe, fluorescence polarization. inhibition, % at 3.39 µM. hit rate 1.2% among 340,000. AID 492953;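 active = inhibition above the mean of all tested compounds plus 3 SD, cut at about 24% in these data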;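 note: 0% = enzyme with DMSO and 100% = wells lacking PAFAH1B2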
Target sequence (P68402 whole entry, looked up): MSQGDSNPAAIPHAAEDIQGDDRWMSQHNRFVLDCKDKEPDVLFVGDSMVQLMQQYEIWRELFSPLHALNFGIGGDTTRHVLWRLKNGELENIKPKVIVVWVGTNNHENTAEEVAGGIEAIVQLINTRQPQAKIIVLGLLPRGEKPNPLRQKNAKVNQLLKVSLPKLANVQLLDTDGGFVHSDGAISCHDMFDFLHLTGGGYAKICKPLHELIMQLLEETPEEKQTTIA
HTRA1 inhibitor: inhibitors of human serine peptidase HTRA1 | recombinant HTRA1, FP-rhodamine activity-based probe, fluorescence polarization | inhibition, % at 5.96 µM | hit rate 0.5% among 340,000; in the data active = inhibition above about 36%;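 note: 0% = enzyme with DMSO and 100% = wells lacking enzyme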
ABHD4 inh: ABHD4 (mouse) inhibition, primary FP screen; Q8VD66; AID 720543; hit rate 0.54% among 370,000; inhibition, % at 8.92 µM; purified mABHD4, FP-Rh probe fluorescence polarization;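 active = inhibition exceeding the mean over every tested compound plus 3 SD, cut at about 30% in these data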;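 note: 0% = plate median of compound wells and 100% = S159A mutant with DMSO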
Target sequence (Q8VD66 whole entry, looked up): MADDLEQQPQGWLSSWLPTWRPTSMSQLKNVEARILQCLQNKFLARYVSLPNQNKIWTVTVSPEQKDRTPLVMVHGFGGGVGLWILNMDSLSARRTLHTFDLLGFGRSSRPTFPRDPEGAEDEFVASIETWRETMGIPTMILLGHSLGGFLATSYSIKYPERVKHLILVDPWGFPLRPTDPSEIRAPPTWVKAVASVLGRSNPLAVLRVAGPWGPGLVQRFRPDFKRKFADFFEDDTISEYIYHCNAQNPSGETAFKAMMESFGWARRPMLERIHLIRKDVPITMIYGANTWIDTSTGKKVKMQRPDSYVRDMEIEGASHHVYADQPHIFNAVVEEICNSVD
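Assay system: mABHD4 protein; medium: HEPES pH 7.0, NaCl, Pluronic buffer; dosing: 8.92 µM, single dose; schedule: 45 min + 60 min at 25 °C; signal: FP readout, ex 525 nm / em 598 nm; read-out: normalized percent inhibition of probe labeling; repeats: single replicate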
PAFAH1B3 inh: blocks human PAF acetylhydrolase 1B catalytic subunit 3. AID 492972. Q15102. hit rate 0.28% among 340,000. recombinant PAFAH1B3, FP-rhodamine probe, fluorescence polarization. inhibition, % at 3.39 µM;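 active = inhibition above the screen-wide average of all tested compounds plus 3 SD, cut at about 25% in these data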;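 note: 0% = enzyme with DMSO only and 100% = wells lacking PAFAH1B3 protein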
Active calls of the source: *; x = no result shown; + = active, no number. In the library only some 2.8% were active in any assay of this set; here they are far more common.

SMILES	pPAFAH inh	PAFAH2 inh	PAFAH1B2 FP inh	HTRA1 inhibitor	ABHD4 inh	PAFAH1B3 inh
CC(C)=CCC/C(C)=C/CNC(=O)C[C@H]1C[C@H](C(=O)N(C(C)C)C(C)C)[C@@]2(C)c3[nH]c4cc(-c5ccco5)ccc4c3CCN2C1=O	27*	5	6	-26	6	12
CCN(CC(=O)Nc1ccccc1OC)C(=O)CCOc1ccc(C(C)(C)C)cc1	8	4	30*	-21	-4	-2
COc1ccc2[nH]c3c(c2c1)CCN[C@]31C(=O)N(c2ccccc2)c2ccccc21	x	x	x	x	9	x
Cc1cccc(NCc2ccc(O)c3ncccc23)c1	0	-10	-1	25	3	5
Oc1ccc(CNc2ccc(C(F)(F)F)cc2F)c2cccnc12	x	x	x	x	1	x
CC(C)c1ccc(N2C(=O)CC(Sc3ncn[nH]3)C2=O)cc1 (stereo not drawn)	3	-8	17	-9	-1	0
Cc1ccc(C)c(C(=O)N(Cc2nc(-c3ccc(Cl)cc3)no2)C(C)C)c1	27*	4	-1	-42	7	1
Cc1cc(NC(=O)c2ccc(NS(=O)(=O)c3ccccc3F)cc2)no1	x	x	x	x	-4	x
O=C(C1CCN(c2cncnc2)CC1)N1CCOCC1	x	x	x	x	4	x
COC(=O)[C@]1(Cc2ccccc2)NC=C(C(=O)c2ccc(F)cc2)[C@@H]1c1ccccc1	x	x	x	x	4	x
O=C(NCCCN1CCCC1=O)c1cc(NS(=O)(=O)c2ccc(F)cc2)cc(NS(=O)(=O)c2ccc(F)cc2)c1	34*	13	15	-2	-7	10
O=C(Nc1nnc(SCc2c(Cl)cccc2Cl)s1)C1CC(=O)N(c2ccc3c(c2)OCCO3)C1 (stereo not drawn)	32*	21	-1	-3	1	3
CC1CCN(S(=O)(=O)c2ccc(NC(=O)CN3CCOCC3)cc2)CC1	3	9	33*	0	6	17
COc1ccc(CC(=O)NC2CCCCN(Cc3ccc(Cl)cc3)C2=O)cc1OC (stereo not drawn)	x	x	x	x	-7	x
O=C(COC(=O)c1ccc(Br)o1)Nc1ncc([N+](=O)[O-])s1	27*	25	6	17	23	17
CC(C)Cc1ccc(C(C)NC(=O)Cc2ccc(S(=O)(=O)N3CCOCC3)s2)cc1 (stereo not drawn)	30*	0	4	-13	-10	1
O=C(NCCCN1CCOCC1)c1cccc(NS(=O)(=O)c2ccc(Br)cc2)c1	0	1	25*	4	-1	0
O=C(c1cccc(NS(=O)(=O)c2ccc(Br)cc2)c1)N1CCN(c2ccccc2O)CC1	x	-10	25*	-11	-3	-1
C=CCn1c(COc2ccccc2)nnc1SCC(=O)Nc1ccc(S(=O)(=O)Nc2cc(C)nc(C)n2)cc1	x	x	x	x	4	x
O=C(O)CCn1cc(/C=C\C(=O)c2ccc(Cl)cc2)c(-c2cccc(Br)c2)n1	2	6	46*	-30	-18	6
NS(=O)(=O)c1ccc(-c2ccc(C=C3C(=O)c4ccccc4C3=O)o2)cc1	6	0	2	-2	7	8
CC1=C(C#N)C(=O)N(C2CCS(=O)(=O)C2)C(=O)/C1=C\c1ccc(C)o1 (stereo not drawn)	37*	x	x	x	x	x
COc1ccccc1NC(=O)c1nn(C)c(C(=O)Nc2ccccc2OC)c1[N+](=O)[O-]	9	-2	5	-12	0	-2
O=C(Nc1ccccc1C(=O)O)c1cc(S(=O)(=O)N2CCCCCC2)ccc1Cl	0	-1	10	-10	-2	-7
COc1cc(CNCCO)cc(Br)c1OCc1ccccc1Cl	12	1	-2	4	10	-6
SMILES	pPAFAH inh	PAFAH2 inh	PAFAH1B2 FP inh	HTRA1 inhibitor	ABHD4 inh	PAFAH1B3 inh
CN(C)C=NC(=O)c1[nH]c2ccc(Cl)cc2c1-c1ccccc1	29*	3	-1	-45	-7	-1
Oc1ccc(/C=N/n2c(-c3ccco3)csc2=Nc2cccnc2)c(O)c1	19	10	9	8	21	10
CCOC(=O)[C@]12CCCCC/C=C\1N(CCc1ccc(Cl)cc1)C(=O)[C@H]2CC(=O)N1CCC(c2ccccc2)CC1	x	x	x	x	-5	x
COC(=O)CNC(=O)COC(=O)c1ccc(OC)c([N+](=O)[O-])c1	-2	-6	3	0	3	10
COc1ccc(C(=O)N(CCc2ccccc2)Cc2ccccc2)cc1S(=O)(=O)N1CCOCC1	27*	1	4	-8	2	0
O=C(N/N=C/c1c(O)ccc2ccccc12)Nc1ccccc1	27*	x	x	x	29	x
O=C(Nc1ccc(Cl)c(Cl)c1)C1CCN(c2ncccn2)CC1	x	x	x	x	-13	x
CCOC(=O)CSc1nnc(NC(=O)CN2CCN(C=O)CC2)s1	3	2	52*	3	7	4
Cc1ccc(-c2csc3ncnc(SCc4ccc(C(=O)O)cc4)c23)cc1	29*	x	x	x	-17	x
COc1cccc(N=Nc2c(N)[nH]n3c(=O)c4c(nc23)CCCC4)c1	30*	x	x	x	9	x
Cc1ccc(/C(N)=N/OC(=O)c2ccc3c(c2)OCO3)cc1	-1	25	4	0	0	2
O=C(CN1C(=O)c2ccccc2C1=O)NCc1ccc(F)cc1	-2	1	2	6	5	9
CCNc1nc(Oc2ccc(OC)cc2)cc(C(F)(F)F)n1	33*	7	-2	-7	-9	8
COC(=O)C1CN(Cc2ccc(Cl)cc2)CCS(=O)(=O)N1Cc1cn(Cc2ccc(F)cc2)nn1 (stereo not drawn)	x	x	x	x	-2	x
O=C(NCC(c1ccccc1)c1ccccc1)[C@H](Cc1c[nH]c2ccccc12)NC1(C(=O)NC2CCCCC2)CCN(Cc2ccccc2)CC1	x	x	x	x	23	x
COc1cccc(OCC(=O)N(Cc2nc(-c3ccc(Cl)cc3)no2)C(C)C)c1	26*	-7	-2	-44	-7	8
CCOc1ccccc1C(=O)N[C@H](C(=O)OCc1csc(CC(=O)Nc2ccc(C)cc2)n1)C(C)C	33*	8	0	-56	16	3
O=C(COC(=O)c1cc(Br)ccc1O)Nc1ccc2c(c1)OCCO2	3	4	2	-1	0	10
Cc1ccc(S(=O)(=O)Nc2ccc(C(=O)Nc3cc(C)on3)cc2)cc1	23	-12	6	-6	-2	0
Nc1c(C(=O)O)ccc2c1C(=O)c1ccccc1C2=O	9	-2	3	2	2	3
COc1ccc(C2=CC3=C(Br)C(=O)C(C)(OC(=O)c4ccc(Cl)nc4)C(=O)C3=CO2)cc1 (stereo not drawn)	28*	x	x	x	x	x
Cc1cccc(NC(=S)NNC(=O)c2csc3c2CCCC3)c1	26*	2	4	0	3	0
COc1ccc(-n2c(C)cc(C(=O)CN3C(=O)NC4(CCCc5sccc54)C3=O)c2C)cc1 (stereo not drawn)	25*	5	3	-39	-10	1
O=[N+]([O-])c1ccc(NN=Cc2cccc3ccccc23)cc1	x	7	3	0	2	3
COc1ccc(-c2nnc(SCC(=O)Nc3cccc4ccccc34)n2Cc2ccco2)cc1	x	x	x	x	-7	x
